Laboratory results taken from paper PMC6453127 (Biochimica et biophysica acta. General subjects, 2017).
Entries after “also recorded” stand apart in the source; their conditions may differ.

Columns and labels:
Hsp90α = Hsp90α (Homo sapiens, UniProt P07900); test: DARTs assay, full-length recombinant Hsp90α, pronase proteolysis; assay type: binding; conditions: 200 μM compound
GST-Hsp90α CTD (626–732) = GST-Hsp90α CTD (626–732) (Homo sapiens, UniProt P07900); test: DARTs assay with GST-Hsp90α CTD; assay type: binding; conditions: 200 μM compound
GST-Hsp90α NTD (9–236) = GST-Hsp90α NTD (9–236) (Homo sapiens, UniProt P07900); test: DARTs assay with GST-Hsp90α NTD; assay type: binding; conditions: 200 μM compound
Hsp90β [1] = molecular target: T1, Hsp90β (Homo sapiens, UniProt P08238); test: Microscale thermophoresis; assay type: binding; conditions: read-out: Kd (MST); labeled Hsp90β 40 nM
GST-Hsp90α CTD [2] = molecular target: T2, GST-Hsp90α CTD (Homo sapiens, UniProt P07900); test: ADH aggregation; assay type: biochemical
Summary of the method: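 Reaction: 6.2 μM equine ADH, with or without 500 nM GST-Hsp90α CTD and compound. Aggregation induced at 55 °C, read as absorbance at 360 nm every minute for 90 min. The 90-min endpoint was used, with the mean of ADH alone set to 100%. Three independent experiments.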

Hsp90 CTD = test: DTT-induced insulin aggregation chaperone assay; assay type: biochemical; conditions: 100 μM compound; 10 μM Hsp90 CTD
Summary of the method: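 200 μM insulin preincubated with 10 μM Hsp90 CTD, with or without compound, in 10 mM NaPO₄ and 100 mM NaCl at 30 °C for 1 h. Aggregation induced with 20 mM DTT and followed by absorbance at 650 over 40 min in a plate reader.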

Hsp90 = test: Luciferase refolding assay in rabbit reticulocyte lysate; assay type: biochemical
Summary of the method: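 Recombinant luciferase at 100 μg/mL in Tricine pH 7.8 buffer (MgCl₂, DTT, EDTA, 10% glycerol, 10 mg/mL BSA), heat-denatured at 41 °C for 30 min. Then added to rabbit reticulocyte lysate preincubated at 30 °C with compound. Aliquots taken every 15 min for 90 min into luciferase reagent and luminescence read. DMSO at 90 min set to 100%. Triplicate.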

His6-Hsp90β CTD = His6-Hsp90β CTD (Homo sapiens, UniProt P08238); test: BS3 crosslinking dimerization/oligomerization assay, His6-Hsp90β CTD; assay type: biochemical; conditions: 2 μM protein; BS3 crosslinker
full-length Hsp90α = full-length Hsp90α (Homo sapiens, UniProt P07900); test: BS3 crosslinking assay, full length Hsp90α; assay type: biochemical; conditions: 2 μM protein; BS3 crosslinker
Summary of the method: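 Full-length Hsp90α used at 2 μM in 50 mM NaPO₄ and 150 mM NaCl, preincubated with compound for 1 h at room temperature. BS3 crosslinker added at 66–200 μM final for 1 h at RT, then quenched with 50 mM Tris-HCl pH 7.5 for 15 min. Analysed by 10% SDS-PAGE and western blot.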

GST-Hsp90α CTD [3] = molecular target: T2, GST-Hsp90α CTD; test: BS3 crosslinking assay, GST-Hsp90α CTD; assay type: biochemical; conditions: 2 μM protein; NSC145366 10 μM to 100 μM
GST-Hsp90α NTD [4] = molecular target: T3, GST-Hsp90α NTD (Homo sapiens, UniProt P07900); test: BS3 crosslinking assay, GST-Hsp90α NTD; assay type: biochemical; conditions: 2 μM protein
Summary of the method: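 2 μM protein buffer-exchanged into 50 mM NaPO₄ and 150 mM NaCl, then preincubated with compound for 1 h at room temperature. BS3 added at 66–200 μM final for 1 h at RT, then quenched with 50 mM Tris-HCl pH 7.5 for 15 min. Boiled in SDS dye, run on 10% SDS-PAGE, western-blotted and probed with anti-GST antibody.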

BSA = BSA (Bos taurus, UniProt P02769); test: Crosslinking specificity control with BSA; assay type: biochemical
Hsp90β [5] = molecular target: T1, Hsp90β; test: Transcreener ADP Hsp90 ATPase assay; assay type: biochemical; conditions: read-out: IC50, Hsp90β ATPase function; 0.5 μM Hsp90β, 250 μM ATP, 37 °C 30 min
Hsp70 = Hsp70 (Homo sapiens, UniProt P0DMV8); test: Transcreener ADP Hsp70 ATPase assay; assay type: biochemical; conditions: 0.5 μM Hsp70; up to 200 μM
Summary of the method: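 Stopped with EDTA stop-and-detect buffer containing ADP² antibody-IRDye QC-1 and 8 nM ADP Alexa594 tracer, 1 h at RT. Endpoint fluorescence intensity read. Three experiments, four-parameter logistic fit.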

Hsp90β [6] = molecular target: T1, Hsp90β; test: Competitive displacement of FITC-GA; assay type: binding; conditions: competitor 3 nM to 3 μM; 60 nM Hsp90β, 5 nM FITC-GA
GST-Hsp90α CTD [7] = molecular target: T2, GST-Hsp90α CTD; test: ATP-agarose pulldown, Hsp90 CTD; assay type: binding; conditions: 200 μM compound, 6 μM CTD
GST-Hsp90α NTD [8] = molecular target: T3, GST-Hsp90α NTD; test: ATP-agarose pulldown, Hsp90 NTD; assay type: binding; conditions: 200 μM compound, 6 μM NTD
PC3 = test: NCI-60 screen, PC3 prostate cancer cell line; assay type: cell-based, human; conditions: NCI re-screen
Summary of the method: (§1)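 NCI Developmental Therapeutics Program re-screen, 5-concentration dose response. Growth measured by SRB staining.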

DU-145 = test: NCI-60 screen, DU-145 prostate cancer cell line; assay type: cell-based, human; conditions: NCI re-screen
Summary of the method: as §1

LNCaP cells [9] = test: Western blot of Hsp90 clients and heat shock proteins in LNCaP cells; assay type: cell-based; conditions: 48 h
Summary of the method: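 ATCC LNCaP cells kept in ATCC-recommended medium, authenticated and used within 20 passages. Cells treated for 48 h, trypsinised, PBS-washed and lysed in RIPA with protease inhibitors, 1 mM PMSF, 0.1% Triton X-100 and 1 mM DTT. Protein measured by Bradford before western blot. Band intensities of treated samples expressed as percentage of vehicle.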

LNCaP cells [10] = test: Cytotoxicity to LNCaP cells; assay type: cell-based; conditions: 5 μM; data not shown
Lewis lung carcinoma = conditions: 3.12 mg/kg; Lewis lung carcinoma mouse model; ref http://dtp.cancer.gov; cited from earlier work
[11] = mouse xenograft models; ref http://dtp.cancer.gov; cited from earlier work

T1 sequence (P08238 whole entry): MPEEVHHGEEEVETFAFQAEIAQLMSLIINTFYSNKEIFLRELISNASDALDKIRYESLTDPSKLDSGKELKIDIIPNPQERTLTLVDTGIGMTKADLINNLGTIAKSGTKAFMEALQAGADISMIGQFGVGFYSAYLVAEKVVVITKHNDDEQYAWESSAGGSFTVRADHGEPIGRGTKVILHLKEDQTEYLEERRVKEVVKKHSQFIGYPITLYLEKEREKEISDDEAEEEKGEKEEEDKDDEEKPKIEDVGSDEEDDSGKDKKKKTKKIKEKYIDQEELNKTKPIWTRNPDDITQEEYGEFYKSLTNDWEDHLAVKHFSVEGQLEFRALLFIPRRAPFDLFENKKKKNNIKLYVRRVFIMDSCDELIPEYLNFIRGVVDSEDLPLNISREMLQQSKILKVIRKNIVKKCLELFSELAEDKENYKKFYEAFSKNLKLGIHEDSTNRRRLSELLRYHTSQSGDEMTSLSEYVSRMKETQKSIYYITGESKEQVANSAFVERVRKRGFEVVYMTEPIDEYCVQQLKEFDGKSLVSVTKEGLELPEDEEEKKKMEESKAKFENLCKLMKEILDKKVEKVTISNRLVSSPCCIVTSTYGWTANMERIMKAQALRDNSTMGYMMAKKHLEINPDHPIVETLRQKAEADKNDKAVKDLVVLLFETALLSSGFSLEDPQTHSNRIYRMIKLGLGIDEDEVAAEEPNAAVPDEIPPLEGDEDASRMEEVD
Chain of His6-Hsp90β CTD (P08238 530-724): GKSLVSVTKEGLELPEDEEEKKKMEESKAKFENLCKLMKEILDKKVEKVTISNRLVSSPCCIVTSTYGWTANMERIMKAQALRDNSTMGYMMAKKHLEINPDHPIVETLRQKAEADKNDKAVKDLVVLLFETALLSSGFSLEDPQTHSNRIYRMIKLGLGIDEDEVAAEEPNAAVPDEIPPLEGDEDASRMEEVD
Chain of BSA (P02769 25-607): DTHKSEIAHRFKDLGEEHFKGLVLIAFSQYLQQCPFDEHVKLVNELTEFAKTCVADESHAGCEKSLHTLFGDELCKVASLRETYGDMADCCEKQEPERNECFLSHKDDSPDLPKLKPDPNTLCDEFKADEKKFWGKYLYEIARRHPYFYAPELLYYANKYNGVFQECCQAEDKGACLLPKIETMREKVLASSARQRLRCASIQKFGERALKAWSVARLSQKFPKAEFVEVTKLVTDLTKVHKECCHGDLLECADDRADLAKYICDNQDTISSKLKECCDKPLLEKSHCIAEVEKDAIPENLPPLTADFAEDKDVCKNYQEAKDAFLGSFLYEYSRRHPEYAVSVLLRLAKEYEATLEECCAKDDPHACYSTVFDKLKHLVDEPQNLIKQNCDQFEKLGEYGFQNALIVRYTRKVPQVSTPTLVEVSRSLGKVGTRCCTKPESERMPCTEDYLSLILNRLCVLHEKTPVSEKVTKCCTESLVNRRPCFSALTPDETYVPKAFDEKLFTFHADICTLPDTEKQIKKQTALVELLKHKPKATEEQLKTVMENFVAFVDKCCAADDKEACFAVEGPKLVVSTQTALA
Chain of Hsp70 (P0DMV8 whole entry): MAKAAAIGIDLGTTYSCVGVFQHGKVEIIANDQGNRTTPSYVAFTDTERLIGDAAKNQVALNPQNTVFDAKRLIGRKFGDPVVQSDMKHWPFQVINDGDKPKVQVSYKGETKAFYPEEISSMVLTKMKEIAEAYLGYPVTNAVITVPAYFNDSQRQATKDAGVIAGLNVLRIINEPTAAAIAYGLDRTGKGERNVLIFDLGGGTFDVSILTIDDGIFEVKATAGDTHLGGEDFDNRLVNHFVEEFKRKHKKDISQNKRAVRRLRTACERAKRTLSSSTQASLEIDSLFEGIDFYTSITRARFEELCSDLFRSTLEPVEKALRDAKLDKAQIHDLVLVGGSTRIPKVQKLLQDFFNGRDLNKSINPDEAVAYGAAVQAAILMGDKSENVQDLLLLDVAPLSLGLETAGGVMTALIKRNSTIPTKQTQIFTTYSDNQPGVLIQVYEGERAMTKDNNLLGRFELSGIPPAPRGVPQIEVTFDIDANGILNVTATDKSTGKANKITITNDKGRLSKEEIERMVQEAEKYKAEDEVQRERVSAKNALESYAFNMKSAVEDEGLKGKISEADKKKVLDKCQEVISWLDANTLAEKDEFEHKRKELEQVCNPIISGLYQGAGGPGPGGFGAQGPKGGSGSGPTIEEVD

## CC(C)(C)CC(C)(C)NCC(O)COc1ccc(C(C)(C)c2ccc(OCC(O)CNC(C)(C)CC(C)(C)C)cc2)cc1.Cl (stereo not drawn) [NSC145366, 1-(4-(2-(4-(2-hydroxy-3-(2,4,4-trimethylpentan-2-ylami-no)propoxy)phenyl)propan-2-yl)phenoxy)-3-(2,4,4-trimethylpentan-2-ylamino)propan-2-ol hydrochloride]
Hsp90α
  protection of Hsp90α from pronase degradation (DARTs): protection of Hsp90α was clearly observed
GST-Hsp90α CTD (626–732)
  protection of Hsp90 CTD from pronase degradation (DARTs): protects the Hsp90 CTD from pronase degradation
GST-Hsp90α NTD (9–236)
  protection of Hsp90 NTD from pronase degradation (DARTs): no protection observed
Hsp90β [1]
  Kd: ~3800 nM
GST-Hsp90α CTD [2]; 10 μM to 40 μM
  level of ADH aggregation, dose dependence: increases the level of ADH aggregation in a dose dependent manner
GST-Hsp90α CTD [2]; 40 μM compound, 500 nM Hsp90 CTD, 55 °C, end point 90 min
  inhibition of Hsp90 CTD chaperone (anti-aggregation) activity, ADH aggregation assay: completely eliminates CTD chaperone activity
Hsp90 CTD
  inhibition of CTD chaperone activity, insulin aggregation: inhibits CTD chaperone activity
Hsp90; 25 and 50 μM
  level of inhibition of luciferase refolding compared with Cm A1: greater than C-terminal inhibitor Cm A1
Hsp90; rabbit reticulocyte lysate, 90 min
  luciferase refolding (luciferase activity vs vehicle): decreased luciferase activity as compared to vehicle treated lysates
His6-Hsp90β CTD
  oligomerization state of His6-Hsp90β CTD (crosslinking): even higher order oligomerized species; also recorded: CTD monomer band was eliminated
full-length Hsp90α
  oligomerization state of full-length Hsp90α (crosslinking): presence of a higher-order oligomer
GST-Hsp90α CTD [3]
  oligomerization state of GST-Hsp90α CTD (crosslinking): induced CTD oligomerization increases in a dose dependent manner
GST-Hsp90α NTD [4]
  oligomerization of GST-Hsp90α NTD (crosslinking): no effect on oligomerization of the NTD
BSA
  oligomerization of BSA: does not induce oligomerization of BSA
Hsp90β [5]
  IC50: ~109000 nM
Hsp70
  inhibition of Hsp70 ATPase function: no inhibitory activity up to 200 μM
Hsp90β [6]
  competition with FITC-GA binding to Hsp90β: does not compete with FITC-GA binding
GST-Hsp90α CTD [7]
  inhibition of CTD binding to ATP-agarose: does not disrupt NTD or CTD binding to ATP
GST-Hsp90α NTD [8]
  inhibition of NTD binding to ATP-agarose: does not disrupt NTD or CTD binding to ATP
PC3
  GI50: 1850 nM
DU-145
  GI50: 1380 nM
LNCaP cells [9]
  induction of classical heat shock response (Hsp70, Hsp27, Hsp40): not detectable
LNCaP cells [9]; 1 μM and 3 μM
  AR expression level compared to DMSO: 50%
  Akt expression: do not show significant downregulation
  BRAF expression: do not show significant downregulation
LNCaP cells [9]; 3 μM
  BRCA1 expression level compared to DMSO: 15%
  Hsp40 expression: only appears to induce Hsp40 expression after 48 h cellular treatment at the highest concentration
LNCaP cells [10]
  cytotoxicity to LNCaP cells: completely cytotoxic
Lewis lung carcinoma
  antitumor activity, treated/control: 68%
[11]
  toxic dose: ≥ 6.25 mg/kg
